In publication PMC7227796 (ACS chemical neuroscience, 2020):
Structures can show the parent of a compound that is named as a salt.

Legend:
[1] = target: GluN1/GluN2A NMDA receptor (Rattus norvegicus, UniProt P35439+Q00959); experiment: Two-electrode voltage-clamp recordings, Xenopus oocytes expressing GluN1/GluN2A; assay type: cell-based
Procedure, shortened: (§1)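 Xenopus oocytes were injected with rat GluN1-1a and GluN2A, 2B, 2C or 2D cRNA at a 1:2 ratio. Two-electrode voltage clamp was run 2–6 days later at room temperature and −40 mV. Bath was 90 NaCl, 1 KCl, 10 HEPES, 0.5 BaCl2, 0.01 EDTA (mM), pH 7.4. Currents were evoked by 1 μM glutamate plus 100 μM glycine, with test compound gravity-perfused. Hill fits gave IC50 per oocyte (5–6 oocytes). Ki was derived by Cheng-Prusoff using earlier glutamate EC50 values.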

[2] = target: GluN1/GluN2B NMDA receptor (Rattus norvegicus, UniProt P35439+Q00960); experiment: Two-electrode voltage-clamp recordings, Xenopus oocytes expressing GluN1/GluN2B; assay type: cell-based
GluN1/GluN2B NMDA receptor, sequence (Q00960 27-1482, other chains not shown): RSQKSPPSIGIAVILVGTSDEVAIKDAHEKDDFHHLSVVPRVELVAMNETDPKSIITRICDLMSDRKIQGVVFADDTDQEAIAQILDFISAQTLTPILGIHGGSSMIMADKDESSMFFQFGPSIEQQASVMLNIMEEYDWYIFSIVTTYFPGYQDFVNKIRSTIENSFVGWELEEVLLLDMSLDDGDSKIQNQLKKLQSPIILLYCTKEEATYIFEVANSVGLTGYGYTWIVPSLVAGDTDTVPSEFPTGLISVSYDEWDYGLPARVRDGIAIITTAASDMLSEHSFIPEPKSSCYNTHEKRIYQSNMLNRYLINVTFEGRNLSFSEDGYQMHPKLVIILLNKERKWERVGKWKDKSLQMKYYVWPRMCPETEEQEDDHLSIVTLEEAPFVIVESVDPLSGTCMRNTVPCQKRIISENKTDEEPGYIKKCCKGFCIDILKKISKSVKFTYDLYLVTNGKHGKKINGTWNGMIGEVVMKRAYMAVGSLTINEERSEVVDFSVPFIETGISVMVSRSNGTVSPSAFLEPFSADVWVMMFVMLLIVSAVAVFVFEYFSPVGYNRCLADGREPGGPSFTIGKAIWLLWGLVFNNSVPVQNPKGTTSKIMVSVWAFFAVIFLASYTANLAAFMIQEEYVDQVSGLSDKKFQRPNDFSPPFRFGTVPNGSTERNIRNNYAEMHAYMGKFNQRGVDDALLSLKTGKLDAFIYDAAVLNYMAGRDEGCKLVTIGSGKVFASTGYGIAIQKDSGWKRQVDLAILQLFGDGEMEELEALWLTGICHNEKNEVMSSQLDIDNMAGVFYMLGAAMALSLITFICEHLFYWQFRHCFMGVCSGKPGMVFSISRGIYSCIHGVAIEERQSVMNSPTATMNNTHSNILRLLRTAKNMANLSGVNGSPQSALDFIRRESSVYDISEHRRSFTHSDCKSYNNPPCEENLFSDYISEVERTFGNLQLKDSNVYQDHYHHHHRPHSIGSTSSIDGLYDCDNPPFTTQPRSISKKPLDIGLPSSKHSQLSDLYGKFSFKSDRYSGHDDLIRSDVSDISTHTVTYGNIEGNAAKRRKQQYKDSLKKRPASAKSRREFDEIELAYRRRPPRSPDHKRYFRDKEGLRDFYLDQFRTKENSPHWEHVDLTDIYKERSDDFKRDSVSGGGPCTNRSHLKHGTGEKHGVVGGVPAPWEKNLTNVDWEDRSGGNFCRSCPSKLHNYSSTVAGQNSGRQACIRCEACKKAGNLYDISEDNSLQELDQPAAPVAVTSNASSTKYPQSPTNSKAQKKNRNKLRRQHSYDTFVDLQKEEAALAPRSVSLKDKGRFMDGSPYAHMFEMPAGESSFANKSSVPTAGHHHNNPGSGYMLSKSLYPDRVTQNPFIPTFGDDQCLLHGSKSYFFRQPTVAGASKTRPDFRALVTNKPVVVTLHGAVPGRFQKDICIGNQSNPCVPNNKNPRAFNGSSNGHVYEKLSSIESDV
Procedure, shortened: as §1

[3] = target: GluN1/GluN2C NMDA receptor (Rattus norvegicus, UniProt P35439+Q00961); experiment: Two-electrode voltage-clamp recordings, Xenopus oocytes expressing GluN1/GluN2C; assay type: cell-based
Procedure, shortened: as §1

[4] = target: GluN1/GluN2D NMDA receptor (Rattus norvegicus, UniProt P35439+Q62645); experiment: Two-electrode voltage-clamp recordings, Xenopus oocytes expressing GluN1/GluN2D; assay type: cell-based
Procedure, shortened: as §1

native KA receptors [5] = conditions: rat synaptosomes, [3H]KA; earlier work, ref [36],[38],[39]; cited from earlier work
native AMPA receptors = experiment: Radioligand binding at native AMPA receptors; conditions: rat synaptosomes, [3H]AMPA; for IC50: read-out: AMPA IC50, native iGluRs (synaptosomes)
Procedure, shortened: (§2)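 Rat cortical synaptosomal membranes were labelled with 5 nM [3H]AMPA (AMPA), 5 nM [3H]KA (KA) or [3H]CGP39653 (NMDA). Test compound was run at 12–16 concentrations in triplicate, with three to six independent experiments. Cpm were fitted by nonlinear regression. Values are reported as pIC50 for AMPA and KA and as pKi for NMDA, each as mean with SEM.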

native KA receptors [6] = experiment: Radioligand binding at native KA receptors; conditions: rat synaptosomes, [3H]KA
Procedure, shortened: as §2

native NMDA receptors = experiment: Radioligand binding at native NMDA receptors; parameters: species or system rat; conditions: for NMDA pKi with SEM (in brackets) / Ki: rat synaptosomes, [3H]CGP-39653; for Ki: read-out: NMDA Ki, native iGluRs (synaptosomes)
Procedure, shortened: as §2

GluK1 = GluK1 (Rattus norvegicus, UniProt P22756); experiment: Radioligand binding at recombinant homomeric GluK1
GluK1, sequence (P22756 31-920 isoform P22756-4 limits assumed): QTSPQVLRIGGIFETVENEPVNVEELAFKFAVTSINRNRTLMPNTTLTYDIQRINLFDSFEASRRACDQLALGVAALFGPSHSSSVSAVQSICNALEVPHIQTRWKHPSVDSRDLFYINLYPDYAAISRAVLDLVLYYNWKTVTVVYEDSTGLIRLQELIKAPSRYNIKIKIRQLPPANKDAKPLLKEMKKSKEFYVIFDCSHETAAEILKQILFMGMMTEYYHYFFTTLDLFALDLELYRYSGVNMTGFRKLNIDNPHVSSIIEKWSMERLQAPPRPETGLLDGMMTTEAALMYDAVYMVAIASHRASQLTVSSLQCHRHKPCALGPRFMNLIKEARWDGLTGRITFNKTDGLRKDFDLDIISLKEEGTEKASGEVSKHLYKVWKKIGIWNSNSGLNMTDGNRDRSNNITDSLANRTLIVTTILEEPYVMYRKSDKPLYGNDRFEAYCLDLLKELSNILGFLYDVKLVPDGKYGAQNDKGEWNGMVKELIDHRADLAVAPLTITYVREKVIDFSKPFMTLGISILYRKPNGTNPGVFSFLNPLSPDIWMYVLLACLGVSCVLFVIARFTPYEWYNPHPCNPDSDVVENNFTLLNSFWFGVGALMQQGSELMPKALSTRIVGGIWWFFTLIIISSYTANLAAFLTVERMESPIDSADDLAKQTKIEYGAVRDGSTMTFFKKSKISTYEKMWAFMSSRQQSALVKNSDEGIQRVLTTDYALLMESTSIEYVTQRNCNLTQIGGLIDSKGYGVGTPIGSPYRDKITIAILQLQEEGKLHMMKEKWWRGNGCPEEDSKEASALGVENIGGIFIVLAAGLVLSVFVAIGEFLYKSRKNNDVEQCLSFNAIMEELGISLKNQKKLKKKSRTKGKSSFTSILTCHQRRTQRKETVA
Procedure, shortened: (§3)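 Membranes from sf9 cells expressing rat homomeric GluK1, GluK2 or GluK3 were incubated in 50 mM Tris-HCl, pH 7.1, for 2 h at 4 °C. Radioligand was [3H]-(S)-NF608 for GluK1 and [3H]kainic acid for GluK2 and GluK3. Samples were filtered on GF/B, washed twice with ice-cold buffer, dried for 1 h at 70 °C and counted by scintillation. Ki came from 12–16-point triplicate curves. Single-point % specific binding is mean ± SD of three experiments, at 10 μM test compound where stated.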

GluK2 = GluK2 (Rattus norvegicus, UniProt P42260); experiment: Radioligand binding at recombinant homomeric GluK2
GluK2, sequence (P42260 32-908): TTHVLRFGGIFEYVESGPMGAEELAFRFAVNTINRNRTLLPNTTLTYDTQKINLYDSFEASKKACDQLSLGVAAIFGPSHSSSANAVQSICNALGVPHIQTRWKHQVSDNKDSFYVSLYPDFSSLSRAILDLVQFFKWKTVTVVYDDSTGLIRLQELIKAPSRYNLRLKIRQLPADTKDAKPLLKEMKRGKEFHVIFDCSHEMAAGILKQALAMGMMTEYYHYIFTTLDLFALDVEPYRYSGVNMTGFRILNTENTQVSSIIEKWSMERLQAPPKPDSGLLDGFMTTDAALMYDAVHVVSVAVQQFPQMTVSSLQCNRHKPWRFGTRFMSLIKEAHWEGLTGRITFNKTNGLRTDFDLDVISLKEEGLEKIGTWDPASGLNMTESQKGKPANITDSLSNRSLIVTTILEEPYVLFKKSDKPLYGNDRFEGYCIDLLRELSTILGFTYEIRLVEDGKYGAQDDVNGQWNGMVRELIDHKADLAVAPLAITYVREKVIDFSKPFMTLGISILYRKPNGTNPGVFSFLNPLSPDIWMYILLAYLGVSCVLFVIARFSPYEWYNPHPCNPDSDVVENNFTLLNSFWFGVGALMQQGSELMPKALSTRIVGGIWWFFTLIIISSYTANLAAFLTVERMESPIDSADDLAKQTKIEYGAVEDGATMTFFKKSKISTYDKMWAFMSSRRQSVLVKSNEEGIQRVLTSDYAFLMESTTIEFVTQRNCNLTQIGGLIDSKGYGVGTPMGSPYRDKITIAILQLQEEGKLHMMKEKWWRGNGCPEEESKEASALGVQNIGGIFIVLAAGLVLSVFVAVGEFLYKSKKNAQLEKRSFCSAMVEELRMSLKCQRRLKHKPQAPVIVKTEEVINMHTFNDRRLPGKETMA
Procedure, shortened: as §3

GluK3 = GluK3 (Rattus norvegicus, UniProt P42264); experiment: Radioligand binding at recombinant homomeric GluK3
Procedure, shortened: as §3

[7] = target: GluN1/GluN2A NMDA receptor (Rattus norvegicus, UniProt Q00959); experiment: Two-electrode voltage-clamp recordings, Xenopus oocytes expressing GluN1/GluN2A; assay type: cell-based; conditions: two-electrode voltage-clamp
GluN1/GluN2A NMDA receptor (Rattus norvegicus, UniProt Q00959), sequence (Q00959 23-1464, other chains not shown): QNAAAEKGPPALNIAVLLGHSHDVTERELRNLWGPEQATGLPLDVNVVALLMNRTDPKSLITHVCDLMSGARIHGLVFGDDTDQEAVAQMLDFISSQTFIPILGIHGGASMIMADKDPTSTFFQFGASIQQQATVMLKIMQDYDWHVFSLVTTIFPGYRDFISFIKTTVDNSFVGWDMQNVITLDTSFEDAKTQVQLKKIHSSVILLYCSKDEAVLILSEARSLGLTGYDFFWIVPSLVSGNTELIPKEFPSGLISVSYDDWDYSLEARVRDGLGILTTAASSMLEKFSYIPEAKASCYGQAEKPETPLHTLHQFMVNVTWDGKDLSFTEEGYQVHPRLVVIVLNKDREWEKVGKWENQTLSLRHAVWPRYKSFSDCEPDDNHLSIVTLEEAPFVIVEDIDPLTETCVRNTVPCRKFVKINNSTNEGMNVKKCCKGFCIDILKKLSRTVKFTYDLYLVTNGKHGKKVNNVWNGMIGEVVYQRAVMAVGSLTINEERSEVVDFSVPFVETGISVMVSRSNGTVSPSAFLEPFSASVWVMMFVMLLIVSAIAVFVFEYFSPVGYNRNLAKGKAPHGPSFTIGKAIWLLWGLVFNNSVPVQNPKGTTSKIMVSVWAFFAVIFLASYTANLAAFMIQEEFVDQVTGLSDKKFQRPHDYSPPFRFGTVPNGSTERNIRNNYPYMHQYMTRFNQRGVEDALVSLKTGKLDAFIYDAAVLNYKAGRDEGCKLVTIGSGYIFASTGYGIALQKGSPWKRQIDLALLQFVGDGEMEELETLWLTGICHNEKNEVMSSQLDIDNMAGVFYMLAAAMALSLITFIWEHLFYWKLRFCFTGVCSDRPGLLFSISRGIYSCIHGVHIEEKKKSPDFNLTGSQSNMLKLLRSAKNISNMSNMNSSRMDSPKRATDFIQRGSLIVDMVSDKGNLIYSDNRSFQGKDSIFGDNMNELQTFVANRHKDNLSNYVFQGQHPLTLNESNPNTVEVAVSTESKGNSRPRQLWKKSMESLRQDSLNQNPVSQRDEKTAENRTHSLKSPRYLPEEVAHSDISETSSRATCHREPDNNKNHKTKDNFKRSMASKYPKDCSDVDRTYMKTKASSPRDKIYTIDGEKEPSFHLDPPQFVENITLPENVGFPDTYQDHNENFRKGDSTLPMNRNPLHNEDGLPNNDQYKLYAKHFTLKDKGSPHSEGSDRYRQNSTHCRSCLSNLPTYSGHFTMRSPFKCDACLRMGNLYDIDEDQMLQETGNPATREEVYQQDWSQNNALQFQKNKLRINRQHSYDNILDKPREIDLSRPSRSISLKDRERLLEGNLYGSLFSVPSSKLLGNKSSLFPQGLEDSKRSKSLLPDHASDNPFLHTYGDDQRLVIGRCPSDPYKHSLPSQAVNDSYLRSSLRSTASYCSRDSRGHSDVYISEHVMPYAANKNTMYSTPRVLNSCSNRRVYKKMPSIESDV
Procedure, shortened: as §1

GluA1 = GluA1 (Rattus norvegicus, UniProt P19490); experiment: Radioligand binding at recombinant homomeric GluA1
Procedure, shortened: (§4)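 Membranes from sf9 cells expressing rat homomeric GluA1 or GluA2 were incubated with [3H]-(S)-AMPA and test compound for 2 h at 4 °C. Buffer was 50 mM Tris-HCl, 0.1 M KSCN, 2.5 mM CaCl2, pH 7.2. Samples were filtered on GF/C, washed twice with ice-cold buffer and counted by scintillation. Competition curves used 12–16 concentrations in triplicate. Ki came from a one-site fit and nH from a four-parameter logistic fit.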

GluA2 = GluA2 (Rattus norvegicus, UniProt P19491); experiment: Radioligand binding at recombinant homomeric GluA2
Procedure, shortened: as §4

Row | Compound | IC50 [1] [µM] | IC50 [2] [µM] | IC50 [3] [µM] | IC50 [4] [µM] | IC50 (native AMPA receptors) [µM] | KA IC50, native iGluRs (synaptosomes) (native KA receptors [6]) [µM] | NMDA pKi with SEM (in brackets) (native NMDA receptors) | Ki (native NMDA receptors) [µM] | Ki (GluK1) [µM] | Ki (GluK2) [µM] | Ki (GluK3) [µM] | AMPA pIC50 with SEM (in brackets) (native AMPA receptors) | KA pIC50 with SEM (in brackets) (native KA receptors [6]) | Ki (GluA1) [µM] | Ki (GluA2) [µM] | further results
1 | Cl.O=C(O)c1cccc([C@H]2CCN[C@@H]2C(=O)O)c1 [4a, (2S,3R)-3-(3-Carboxyphenyl)pyrrolidine-2-carboxylic acid hydrochloride] | 11.8 ± 0.23 | 34.5 ± 0.97 | 91.2 ± 2.6 | > 100 | – | – | – | – | – | – | – | – | – | – | – | KA (IC50), native iGluRs (native KA receptors [5]): 22 µM
2 | Cl.O=C(O)c1cc([C@H]2CCN[C@@H]2C(=O)O)ccc1Br [4f, (2S,3R)-3-(4-Bromo-3-carboxyphenyl)pyrrolidine-2-carboxylic acid hydrochloride] | – | – | – | – | – | – | – | – | – | – | – | – | – | – | – | KA (IC50), native iGluRs (native KA receptors [5]): >100 µM
3 | O=C(O)c1ccc([C@H]2CCN[C@@H]2C(=O)O)cc1C(=O)O [4h, 4-((2S,3R)-2-Carboxypyrrolidin-3-yl)phthalic acid tri sodium salt] | 0.75 ± 0.03 | 4.24 ± 0.13 | 5.17 ± 0.12 | 24.3 ± 1.46 | > 100 | >100 | 5.88 ± 0.06 | 1.3 | > 100 | > 100 | > 100 | – | – | – | – | selectivity for GluN1/2A over GluN1/2B and GluN1/2C [7]: 6 to 10 fold; selectivity for GluN1/2A over GluN1/2D [7]: 32 to 34 fold
4 | Cl.O=C(O)c1cc(C(=O)O)cc([C@H]2CCN[C@@H]2C(=O)O)c1 [5c, 5-((2S,3R)-2-Carboxypyrrolidin-3-yl)isophthalic acid hydrochloride] | 0.63 ± 0.01 | 4.37 ± 0.17 | 6.27 ± 0.13 | 21.2 ± 0.37 | 36 | 63 | 6.32 ± 0.03 | 0.48 | 12.5 ± 1.7 | > 100 | 15.7 ± 3.1 | 4.45 ± 0.04 | 4.21 ± 0.05 | – | – | increase in affinity for native NMDA receptors (native NMDA receptors; compared to 4a): 9 fold; selectivity/preference for NMDA receptors over AMPA and KA receptors (native NMDA receptors; native receptors): 75 fold; selectivity for GluN1/2A over GluN1/2B and GluN1/2C [7]: 6 to 10 fold; selectivity for GluN1/2A over GluN1/2D [7]: 32 to 34 fold
5 | Cl.O=C(O)c1cc(-c2ccccn2)cc([C@H]2CCN[C@@H]2C(=O)O)c1 [5e, (2S,3R)-3-(3-Carboxy-5-(pyridin-2-yl)phenyl)pyrrolidine-2-carboxylic acid hydrochloride] | – | – | – | – | 40 | 20 | 5.42±0.01 | 3.8 | 20 ± 1.8 | > 100 | 6.4 ± 0.41 | 4.40±0.05 | 4.71±0.05 | 19 | 55 | –
6 | Cl.O=C(O)c1cc(-c2cccnc2)cc([C@H]2CCN[C@@H]2C(=O)O)c1 [5f, (2S,3R)-3-(3-Carboxy-5-(pyridin-3-yl)phenyl)pyrrolidine-2-carboxylic acid hydrochloride] | – | – | – | – | 29 | 23 | 5.51±0.02 | 3.1 | 25 ± 1.2 | > 100 | 5.9 ± 0.62 | 4.57±0.13 | 4.65±0.03 | 15 | 40 | –
7 | Cl.O=C(O)c1cc(-c2ccncc2)cc([C@H]2CCN[C@@H]2C(=O)O)c1 [5g, (2S,3R)-3-(3-Carboxy-5-(pyridin-4-yl)phenyl)pyrrolidine-2-carboxylic acid hydrochloride] | – | – | – | – | 27 | 25 | 5.76±0.01 | 1.7 | 22 ± 2.3 | > 100 | 6.5 ± 0.92 | – | 4.61±0.05 | 12 | 33 | –
8 | Cl.O=C(O)c1cc(-c2cncnc2)cc([C@H]2CCN[C@@H]2C(=O)O)c1 [5h, (2S,3R)-3-(3-Carboxy-5-(pyrimidin-5-yl)phenyl)pyrrolidine-2-carboxylic acid hydrochloride] | – | – | – | – | 59 | >100 | 4.98±0.01 | 10 | 100 | 100 | 13 ± 0.17 | 4.30±0.13 | – | 22.7 | 82.9 | –
9 | Cl.O=C(O)c1cc(-c2cnc(O)nc2)cc([C@H]2CCN[C@@H]2C(=O)O)c1 [5i, (2S,3R)-3-(3-Carboxy-5-(2-hydroxypyrimidin-5-yl)phenyl)pyrrolidine-2-carboxylic acid hydrochloride] | – | – | – | – | 13 | >100 | 5.39±0.03 | 4.1 | 76 ± 1.8 | > 100 | 16 ± 0.98 | 4.92±0.13 | – | 10 | 56 | –
10 | Cl.O=C(O)c1cc([C@H]2CCN[C@@H]2C(=O)O)cc(C(=O)O)c1Cl [6b, 5-((2S,3R)-2-Carboxypyrrolidin-3-yl)-2-chloroisophthalic acid hydrochloride] | 0.2 ± 0.02 | 0.75 ± 0.04 | 1.33 ± 0.03 | 5.15 ± 0.23 | > 100 | >100 | 6.82 ± 0.08 | 0.16 | ≥ 100 | ≥ 100 | > 50 | – | – | – | – | Ki [1]: 0.2 µM
11 | O=C(O)C(F)(F)F.O=C(O)c1ccc([C@H]2CCN[C@@H]2C(=O)O)cc1 [compound 7, (2S,3R)-3-(4-Carboxyphenyl)pyrrolidine-2-carboxylic acid trifluoro acetic acid] | 45 ± 1.5 | 165 ± 14.1 | 193 ± 6.1 | 159 ± 8.7 | > 100 | >100 | – | 8.5 | > 100 | > 100 | > 100 | – | – | – | – | –
